# Compound activity from PubChem.
# Shown are actives, neighbours in structure and some others; about 3.3% of the full set was active somewhere.
# PfM18AAP inh-1 = PfM18AAP enzyme inhibition. inhibition, % at 7.35 µM. recombinant PfM18AAP, H-Glu-NHMec fluorogenic cleavage. hit rate 1.2% among 290,000;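 active = inhibition above the campaign mean inhibition over all tested compounds plus 3 SD, cut at about 28% in these data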;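 note: 0% = plate median of test compound wells and 100% = 2 mM ZnCl2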
# NRP1-CendR mod = NRP-1/CendR interaction modulation; O14786; FAM-RPARPAR peptide binding to NRP-1, fluorescence polarization; inhibition, % at 25 µM; hit rate 0.85% among 360,000;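 active = inhibition or corrected inhibition above about 18%, plus a signal ratio from 0.5 to 1.5, limit read from the data, passing the limit was not always enough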
# sPLA2-III inh = Blocks human group III sPLA2 activity; QFRET BODIPY PC-A2 liposome hydrolysis, fluorescence; hit rate 0.56% among 370,000; Q9NZ20; inhibition, % at 12.2 µM;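 active = inhibition above mean plus 3 SD of compounds lying within the high and low control bounds, cut at about 19% in these data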;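 note: 0% = median of test compound wells and 100% = no enzyme DMSO wells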
# Target sequence (Q9NZ20 whole entry, looked up): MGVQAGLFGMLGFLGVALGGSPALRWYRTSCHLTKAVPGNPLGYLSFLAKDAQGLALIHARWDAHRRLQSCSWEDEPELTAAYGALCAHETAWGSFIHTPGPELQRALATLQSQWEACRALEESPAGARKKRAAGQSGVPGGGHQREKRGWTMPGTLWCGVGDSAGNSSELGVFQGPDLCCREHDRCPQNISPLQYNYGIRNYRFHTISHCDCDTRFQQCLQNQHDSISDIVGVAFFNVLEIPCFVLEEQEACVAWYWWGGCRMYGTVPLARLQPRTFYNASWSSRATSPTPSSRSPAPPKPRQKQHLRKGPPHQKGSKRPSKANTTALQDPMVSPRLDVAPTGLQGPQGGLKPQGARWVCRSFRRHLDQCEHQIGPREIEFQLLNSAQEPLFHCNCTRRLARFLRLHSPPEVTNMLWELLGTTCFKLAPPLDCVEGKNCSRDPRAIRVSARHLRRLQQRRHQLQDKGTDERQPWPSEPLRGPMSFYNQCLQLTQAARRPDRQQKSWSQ
# Hep lipid drop = modulators of hepatic lipid droplet formation; AML12 mouse hepatocytes, oleate lipid droplets, BODIPY imaging; inhibition, % at 6.5 µM; hit rate 0.4% among 240,000;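 active = lipid droplet intensity inhibited by at least 50%, with more than 500 cells counted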
#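 Assay system: AML12 mouse liver cells | Compound: 6.5 µM single-point dosing | Schedule: Overnight exposure | Technique: Fluorescence imaging, 20x objective, two fields per well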
# Arrestin-AP2 inh = human beta-arrestin and AP2 interaction inhibition | AID 504490 | hit rate 0.31% among 340,000 | FITC-arrestin peptide / GST-AP2 beads, flow cytometry; AP2 beta2 appendage carries R879A mutation | inhibition, % at 10 µM;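 active = inhibition above a set limit, near 3 SD of compounds lacking own fluorescence, cut at about 54% in these data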;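 note: plate controls were DMSO wells for no effect and 5 µM unlabelled arrestin peptide for full effect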
#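 Assay system: GST-AP2 R879A bound to glutathione beads, E. coli-expressed; Medium: PBS with 0.05% Tween 20 and 0.1% BSA; Also added: fluorescein-tagged arrestin peptide at 50 nM final; Timing: 12 min plus 1 h, RT; Measured by: flow cytometry, FL1 (488/535 nm); Evaluation: percent drop in bead-associated FITC signal.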
# m5-HT2A agonist = agonists of mouse serotonin 5-HT2A receptor (HTR2A). activation, % at 7.6 µM. CHO-K1 mHTR2A beta-arrestin complementation, luminescence; percent of 30 µM serotonin response. AID 624169. hit rate 0.66% among 360,000. P35363;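 active = activation above a run cutoff, the mean activation of all tested compounds plus 3 SD, cut at about 14% in these data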;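 note: 0% = plate median of compound wells and 100% = 30 µM serotonin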
# PfM18AAP inh-2 = PfM18AAP inhibition, confirmation; AID 2170; inhibition, % at 7.35 µM; shares compounds with PfM18AAP inh-1; hit rate 28% among 2,400; recombinant PfM18AAP, H-Glu-NHMec fluorogenic cleavage;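 active = mean inhibition over replicate wells above the hit cutoff set for the earlier primary screen, cut at about 29% in these data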;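 note: 0% = median of test compound wells and 100% = 2 mM ZnCl2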
# CTSL1 confirm = counter-screen for PFM18AAP inhibitors: confirmation of human cathepsin L inhibitors; inhibition, % at 5.96 µM; 2,400 tested, under 10 active; AID 2178; shares compounds with PfM18AAP inh-1; purified cathepsin L1, Z-Leu-Arg-MCA fluorescence;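 active = average inhibition across replicates above the hit cutoff set in the earlier primary screen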;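 note: 0% = median of test compound wells and 100% = Z-Phe-Ala-diazomethylketone 1 µM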
# Arr-AP2 CP1 = human beta-arrestin and AP2 interaction inhibition, cherry pick; shares compounds with Arrestin-AP2 inh; GST-AP2 beads, FITC arrestin peptide binding, flow cytometry; GST-fused beta2-adaptin appendage, R879A mutant; inhibition, % at 10 µM; hit rate 2% among 1,300; AID 504908;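 active = inhibition above a set limit, roughly 3 SD of non-fluorescent compound noise, cut at about 38% in these data; inactive = inhibition at or below that limit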;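 note: loss of bead fluorescence from 50 nM FITC arrestin peptide bound to appendage; 0% = negative control wells and 100% = excess unlabelled arrestin peptide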
# GST-FITC bead = disrupts GST binding to glutathione beads, arrestin-AP2 artifact; shares compounds with Arrestin-AP2 inh; AID 588338; inhibition, % at 10 µM; GST-fluorescein binding to GSH beads, fluorescence, counter-screen; hit rate 2% among 1,300;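 active = inhibition above 50%, about 3 SD of the inhibition seen with non-fluorescent compounds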;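 note: fluorescein maleimide labelled GST captured on 4 micron glutathione beads; higher means more loss of bead fluorescence from quenching or blocked binding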
# OPRM1 ag = activates human mu opioid receptor in HTR2A counterscreen; shares compounds with m5-HT2A agonist; U2OS OPRM1 beta-arrestin PathHunter, luminescence; DMSO 0%, DAMGO 9.3 µM 100%; activation, % at 9.3 µM; hit rate 5.3% among 2,300;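 active = mean activation above the mean of DMSO-only wells plus 3 SD, cut at about 0.5% in these data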
# m5-HT2A ag conf = mouse HTR2A agonism confirmed; shares compounds with m5-HT2A agonist; CHO-K1 PathHunter beta-arrestin recruitment, luminescence; DMSO 0%, 30 µM serotonin 100%; activation, % at 7.6 µM; hit rate 19% among 2,300; AID 624381;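 active = mean activation across triplicates above the hit threshold derived in the original primary screen, cut at about 15% in these data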
# * marks the source's active call; other numbers are inactive results; x = no result given.
SMILES,PfM18AAP inh-1,NRP1-CendR mod,sPLA2-III inh,Hep lipid drop,Arrestin-AP2 inh,m5-HT2A agonist,PfM18AAP inh-2,CTSL1 confirm,others
CC1(C(=O)NS(=O)(=O)C2CC2)CCCN(C(=O)Cc2ccc(F)cc2)C1 (stereo not given),x,5,9,x,x,-2,x,x,
OC(Cn1cnnc1)c1ccccc1 (stereo not given),79*,9,5,x,28,17*,76*,-3,OPRM1 ag=-1;m5-HT2A ag conf=1
COc1ccc(C2C(C(C)=O)=C(O)C(=O)N2c2nc3ccccc3s2)cc1OC (stereo not given),34*,-16,-3,12,41,2,-26,2,
CCOC(=O)c1sc(NC(=O)CSc2nc(C)cc(C)n2)c(C#N)c1C,-1,-6,-4,x,-2,4,x,x,
Cc1nonc1C(=O)N/N=C/c1ccc(O)c(O)c1,66*,1,-2,3,4,-1,66*,-1,
O=C(NCCN1CCC(Cc2ccccc2)CC1)C1CCCN(S(=O)(=O)c2cnc[nH]2)C1 (stereo not given),-4,-2,-15,x,-1,-7,x,x,
Cc1ccccc1-c1cc2nc(NCc3ccc4occc4c3)n(C)c(=O)c2s1,x,-5,-1,x,x,-1,x,x,
Cc1ccc(-n2c(CCc3nc4ccccc4[nH]3)n[nH]c2=S)cc1,33*,11,13,5,16,8,-20,-6,
O=C(OCc1cn(Cc2ccc(F)c(F)c2)nn1)N1CCCC1,x,x,2,x,x,x,x,x,
O=C(O)CCCCCN1C(=O)C(O)=C(C(=O)/C=C/c2ccccc2)C1c1ccc2c(c1)OCO2 (stereo not given),55*,-15,-1,3,33,2,-1,2,
NCCC(=O)Nc1ccc(Cl)cc1C(=O)c1ccc[nH]1,x,x,6,x,x,x,x,x,
CCCN1C(=O)N(C)C(N(O)C(=O)NC)C1(C)C (stereo not given),11,-5,1,x,-5,7,x,x,
CC(/C=C/c1ccccc1)=N\Nc1nc(C)cc(C)n1,39*,-11,-4,-21,-1,-3,-35,-1,
CC12CCC(C(=O)N(CCCN3CCN(Cc4ccccc4)CC3)C1=O)C2(C)C (stereo not given),2,-11,0,-8,10,-2,x,x,
CN=c1scc(-c2ccc(F)cc2)n1/N=C/c1ccc(O)c(O)c1,54*,14,11,-16,13,16*,48*,3,OPRM1 ag=0;m5-HT2A ag conf=85*
COC(=O)[C@]12C=CCN1[C@@H](c1ccc(OC)c(OC)c1)c1c(c3ccccc3n1S(=O)(=O)c1ccc(C)cc1)C2,x,x,2,x,x,x,x,x,
O=C1c2ccccc2C(=O)N1CSc1ncccn1,46*,0,2,x,23,0,-58,2,
Cc1ccc(NC(=S)NNc2ccc([N+](=O)[O-])cc2S(=O)(=O)Nc2ccccc2C(=O)O)cc1C,59*,-10,0,-5,38,1,-7,-5,
O=[N+]([O-])c1ccccc1/C=C/C=N/n1c(-c2ccco2)n[nH]c1=S,32*,-1,13,-1,10,1,-15,-2,
Cc1cccc(C2Nc3cccc4cccc(c34)N2)c1,33*,10,-2,-4,24,-2,-5,1,
N#Cc1c(-c2ccccc2)[nH]c(=S)[nH]c1=O,34*,4,13,4,52,22*,-22,-1,OPRM1 ag=-1;m5-HT2A ag conf=-4
COc1ccc(CCCNC(=O)C2CCC(=O)N(Cc3ccccc3F)C2)cc1 (stereo not given),-2,5,-2,6,-7,2,x,x,Arr-AP2 CP1=-13;GST-FITC bead=-2
COc1cccc(C(=O)N2CCC2(C)C(=O)O)c1 (stereo not given),x,-11,14,x,x,3,x,x,
O=C(NCC(=O)N1CCN(C(c2ccccc2)c2ccccc2)CC1)c1ccccc1Br,x,0,-5,x,x,3,x,x,
Cc1nnc(SCc2cc(=O)[nH]c(=S)[nH]2)s1,47*,11,2,3,19,16*,16,1,OPRM1 ag=0;m5-HT2A ag conf=-4
SMILES,PfM18AAP inh-1,NRP1-CendR mod,sPLA2-III inh,Hep lipid drop,Arrestin-AP2 inh,m5-HT2A agonist,PfM18AAP inh-2,CTSL1 confirm,others
COc1cc2c(cc1NC(=O)C(C)Sc1ccc(NC(C)=O)cc1)oc1ccccc12 (stereo not given),1,-1,-31,34,0,-6,x,x,Arr-AP2 CP1=2;GST-FITC bead=-7
O=C(O)Cc1ccc2ocnc2c1,45*,4,0,x,6,4,6,1,
COc1ccc(/C=C/C(=O)NC(=S)NNC(=O)Cc2cccs2)cc1,3,-12,14,8,-133,0,x,x,
Cc1[nH]nc2c1C(c1cccs1)C(C#N)=C(N)O2 (stereo not given),35*,4,-2,17,7,-2,21,-4,
CCN1/C(=C/C=C/C=C/C=C/c2sc3ccccc3[n+]2CC)Sc2ccccc21,40*,-49,13,6,55*,-5,-2,3,Arr-AP2 CP1=26;GST-FITC bead=8
COc1ccc(N2C(=O)c3n[nH]c(C)c3C2c2ccccc2)cc1 (stereo not given),x,x,0,x,x,x,x,x,
CC1(C)CC(=O)C(C(=S)Nc2ccccc2)=C(NC2CC(C)(C)NC(C)(C)C2)C1,47*,-10,7,2,6,1,-48,3,
COc1cc(C(=O)Nn2cnnc2)ccc1OC(F)F,45*,0,1,4,54*,-3,24,-2,Arr-AP2 CP1=-8;GST-FITC bead=-3
Cn1c(SCc2ccccn2)nnc1-c1cnccn1,7,17,0,x,-10,-2,x,x,
CC(C)(C)NC(=O)Nc1ccc(F)c(Cl)c1,1,-15,0,-2,-7,3,x,x,
CCOc1ccc(CCNC(=O)c2cc([N+](=O)[O-])ccc2N2CCOCC2)cc1OCC,2,10,6,0,-2,0,x,x,
O=C(NCCc1ccc(O)c(O)c1)C1COc2ccccc2O1 (stereo not given),80*,9,-7,-6,14,14*,62*,1,OPRM1 ag=0;m5-HT2A ag conf=23*
COc1cccc2c(SCC(=O)N/N=C/c3ccc(O)c(O)c3)cc(C)nc12,66*,-17,-5,2,-3,-1,63*,-2,
